What was measured:
[1] = substrate: CC[C@@H](C)[C@@H](NC(=O)OCc1ccccc1)C(=O)N1CCC[C@H]1C(=O)N[C@H](CCCCC(=N)N)C(=O)N(C)c1ccc(C#C/C=C/c2ccc([N+](=O)[O-])c(O)c2)cc1; experiment: Proteolysis constant (Km), when mixed with trypsin enzyme for the conversion of water-soluble compound to fluorescent oil-soluble compound; conditions: Sus scrofa
Outline: (§1)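 Porcine pancreatic trypsin (type IX), porcine pancreatic kallikrein, bovine spleen cathepsin B and porcine pancreatic elastase, each enzyme added to 12 µM substrate solution over mineral oil, shaken at 37 °C. Buffers: trypsin 10 mM Tris-HCl pH 7.8; kallikrein 50 mM Tris pH 9.0; cathepsin B 100 mM potassium phosphate pH 6.0; elastase 10 mM Tris-HCl pH 7.5. Released fluorophore in the oil is diluted with n-heptane and quantified at 424 nm against oil absorbance at 272 nm.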

[2] = substrate: COCCOCCOCCOCCOC(=O)N[C@@H](C)C(=O)N[C@H](C)C(=O)N(C)c1ccc(C#C/C=C/c2ccc([N+](=O)[O-])c(O)c2)cc1; experiment: Proteolysis constant (Km), when mixed with elastase enzyme for the conversion of water-soluble compound to fluorescent oil-soluble compound; outline: as §1
[3] = substrate: CC(C)C[C@H](NC(=O)[C@H](N)Cc1ccc(O)cc1)C(=O)N[C@@H](C(=O)N(C)c1ccc(C#C/C=C/c2ccc([N+](=O)[O-])c(O)c2)cc1)C(C)C; experiment: Proteolysis constant (Km), when mixed with human leukocyte elastase (HLE) enzyme for the conversion of water-soluble compound to fluorescent oil-soluble compound
Outline: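 Human leukocyte elastase (1 unit = 1.2 µg; releases 1 µmol/min p-nitrophenol from N-t-BOC-L-alanine-p-nitrophenyl ester, pH 6.5, 37 °C) in 50 mM NaOAc, 100 mM NaCl, 8 mM NaN3 pH 6.0. Enzyme mixed with 12 µM substrate in buffer under a trace mineral-oil layer, shaken at 37 °C. Released fluorophore extracted into oil, diluted with n-heptane, quantified by absorbance at 424 nm against oil at 272 nm.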

[4] = substrate: CN(C(=O)[C@@H](CCCCC(=N)N)NC(=O)[C@H](Cc1ccccc1)NC(=O)[C@H]1CCCN1C(=O)OCc1ccccc1)c1ccc(C#C/C=C/c2ccc([N+](=O)[O-])c(O)c2)cc1; experiment: Proteolysis constant (Km), when mixed with kallikrein enzyme for the conversion of water-soluble compound to fluorescent oil-soluble compound; outline: as §1

B1: Trypsin (Sus scrofa), P00761 (protein)
chain: FPTDDDDKIVGGYTCAANSIPYQVSLNSGSHFCGGSLINSQWVVSAAHCYKSRIQVRLGEHNIDVLEGNEQFINAAKIITHPNFNGNTLDNDIMLIKLSSPATLNSRVATVSLPRSCAAAGTECLISGWGNTKSSGSSYPSLLQCLKAPVLSDSSCKSSYPGQITGNMICVGFLEGGKDSCQGDSGGPVVCNGQLQGIVSWGYGCAQKNKPGVYTKVCNYVNWIQQTIAAN
- Km [1]: 97 µM

B2: Chymotrypsin-like elastase family member 2A (Sus scrofa), P08419 (protein)
chain: MIRALLLSTLVAGALSCGLPANLPQLPRVVGGEDARPNSWPWQVSLQYDSSGQWRHTCGGTLVDQSWVLTAAHCISSSRTYRVVLGRHSLSTNEPGSLAVKVSKLVVHQDWNSNQLSNGNDIALLKLASPVSLTDKIQLGCLPAAGTILPNNYVCYVTGWGRLQTNGASPDILQQGQLLVVDYATCSKPGWWGSTVKTNMICAGGDGIISSCNGDSGGPLNCQGANGQWQVHGIVSFGSSLGCNYYHKPSVFTRVSNYIDWINSVIANN
- Km [2]: 325 µM

B3: Neutrophil elastase (Homo sapiens), P08246 (protein)
chain: MTLGRRLACLFLACVLPALLLGGTALASEIVGGRRARPHAWPFMVSLQLRGGHFCGATLIAPNFVMSAAHCVANVNVRAVRVVLGAHNLSRREPTRQVFAVQRIFENGYDPVNLLNDIVILQLNGSATINANVQVAQLPAQGRRLGNGVQCLAMGWGLLGRNRGIASVLQELNVTVVTSLCRRSNVCTLVRGRQAGVCFGDSGSPLVCNGLIHGIASFVRGGCASGLYPDAFAPVAQFVNWIDSIIQRSEDNPCPHPRDPDPASRTH
- Km [3]: 16.1 µM

B4: Kallikrein 1 (Sus scrofa), O97506 (protein)
chain: MEVIVLFRIISFRQAVYFMCLFAAVSCGCLPQLHKNTFFRGGDVSAMYTPSARHCQMMCTFHPRCLLFSFLPADSTSVTDKRFGCFLKDSVTGMLPRVLRENAISGHSLKQCGHQIRACHRDIYKGIDMRGVNFNVSKVKTVEECQERCTNSIHCLFFTYATQAFNNAEYRNNCLLKHSPGGTPTSIKVLANVESGFSLKPCADSEIGCHMDIFQHLAFSDVDVARVIAPDAFVCRTICTYHPNCLFFTFYTNAWKIESQRNVCFLKTSHSGTPSFPTPQENAISGYSLLTCKQTLPEPCHSKIYSEVDFEGEELNVTFVQGANLCQETCTKTIRCQFFTYSLHPEDCRGEKCKCSLRLSSDGSPTKITHGMRASSGYSLRLCRSGDHSACATKANTRIVGGTDSFLGEWPWQVSLQAKLRAQNHLCGGSIIGHQWVLTAAHCFDGLSLPDIWRIYGGILNISEITKETPFSQVKEIIIHQNYKILESGHDIALLKLETPLNYTDFQKPICLPSRDDTNVVYTNCWVTGWGFTEEKGEIQNILQKVNIPLVSNEECQKSYRDHKISKQMICAGYKEGGKDACKGESGGPLVCKYNGIWHLVGTTSWGEGCARREQPGVYTKVIEYMDWILEKTQDDDGQSWMK
- Km [4]: 92.2 µM
